Only some compounds are listed: those with a hit (about 1.7% of all), similar ones and a draw of the others.
CAL PDZ FP-1 = blocks peptide binding to the human CAL PDZ domain | Q9HD26 | purified CAL PDZ, TMR-peptide fluorescence polarization, 1 h | inhibition, % at 24.9 µM | hit rate 0.92% among 300,000 | AID 602252;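 active = mean inhibition of at least 30% with at least half of replicates also reaching 30%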;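 also: 0% = DMSO neutral control and 100% = excess unlabeled competitor peptide PRC23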
PGC1a acetyl inh = lowers PGC1a acetylation signal in U2OS cells | AlphaScreen anti-acetyl-lysine; with virally co-expressed GCN5 acetyltransferase | inhibition, % at 15.6 µM | hit rate 0.17% among 350,000 | AID 651687;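 active = every replicate shows inhibition of at least 40%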;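 also: 0% = neutral control wells and 100% = positive control wells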
miR-122 sensor = blocks miR-122 activity in Huh7 sensor cells. Huh7 miR-122 Renilla luciferase sensor, 48 h; neutral wells = 0, positive control = 100. activation (reporter increase), % at 12.5 µM. hit rate 0.3% among 340,000. AID 602342;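 active = mean replicate activation score at least 90 and every replicate individually at or above 90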;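 also: higher luciferase means less miR-122 activity so hits act as miR-122 inhibitors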
CAL PDZ FP-2 = human CAL PDZ-peptide interaction inhibition | inhibition, % at 20 µM | hit rate 0.02% among 330,000 | Q9HD26 | purified CAL PDZ, TMR-peptide fluorescence polarization, 1 h;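 active = highest replicate inhibition of at least 40%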;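 also: plate controls were DMSO neutral control wells for no effect and unlabeled competitor peptide control wells for full effect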
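Control set: unlabelled peptide and DMSO controls / Material: purified CerCALP PDZ construct / Timing: 1 h incubation at room temperature before polarization reading / Doses: 20 µM, one dose / Detection: fluorescence polarization (mP)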
F508del corr = CFTR F508del correction in bronchial cells. CFBE cells, YFP halide quenching; stimulated with forskolin plus potentiator P3; % fluorescence drop versus neutral controls. activity (quench increase), % at 7.58 µM. hit rate 0.36% among 350,000. AID 720511;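 active = mean added fluorescence quench of at least 8% versus neutral control, with both replicates also reaching 8%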;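 also: cells transiently co-express mutant CFTR-F508del with the halide-sensitive YFP; corrector assay measuring rescue of mutant channel to the surface after 24 h compound exposure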
ARNT-TACC3 inh = ARNT/TACC3 interaction disruption; hit rate 0.66% among 390,000; Q9Y6A5; inhibition, % at 9.99 µM; AID 623870; AlphaScreen His-ARNT PAS-B/GST-TACC3 binding, luminescence; TACC3 fragment carries E629A point mutation;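 active = mean inhibition of replicates at least 50% and at least half of replicates each reaching 50%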;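 also: 0% = complete ARNT plus TACC3 wells and 100% = ARNT alone without TACC3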
miR-27b select = alters miR-27b levels in Huh7 cells, selectivity for miR-122 inhibitors; shares compounds with miR-122 sensor; Huh7 miR-27b levels, qRT-PCR, 48 h; relative miR-27b level (unnormalised ratio), ratio at 35 µM; 35 tested, under 10 active;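 active = compounds lowering miR-27b whose fitted half-maximal dose is at most twice their top tested dose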
AlphaScreen ctr = interferes with AlphaScreen signal, flagging false ARNT-TACC3 hits; hit rate 50% among 1,200; His-ARNT PASB-GST AlphaScreen artifact counter-screen, luminescence; AC50, µM (series often up to 68 µM), for inactives: top-dose activity change, negative = signal decrease; AID 651705; shares compounds with ARNT-TACC3 inh;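 active = every separate test run was called active for a drop in luminescence, with AC50 within twice the top valid dose, actives reach about 71 µM in these data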
* marks the source's active call; other numbers are inactive results; . = no result shown; + = active, no number; [ ] = dose if it differs, or a comment.

SMILES	CAL PDZ FP-1	PGC1a acetyl inh	miR-122 sensor	CAL PDZ FP-2	F508del corr	ARNT-TACC3 inh	AlphaScreen ctr	others
Cc1noc(C)c1NC(=O)Nc1ccc2c(c1)C(=O)N([C@@H](C)CO)C[C@H](C)[C@@H](CN(C)C(=O)Nc1ccc(C(F)(F)F)cc1)OCCCC[C@H](C)O2	.	7	-8[16.7 µM]	.	1	-4	.
COc1cc(C(=O)NCc2nnc(SCC(=O)Nc3nccs3)o2)cc(OC)c1OC	-7	-6	.	0	0	69*	-15%
C#CCOCCOCCOCCNc1nc(N2CCN(C(=O)Cn3cc(CCCCN)nn3)CC2)nc(N2CCN(C(=O)[C@H](CCCCN)n3cc(CCCC)nn3)CC2)n1	-3	.	.	-4	-5	32*	4%
CN1C(=O)c2cccc3c(S(=O)(=O)NCCc4ccccc4)ccc1c23	.	-12	117*	-1	-3	.	.	miR-27b select=0.64
C[C@@H]1CN([C@H](C)CO)C(=O)c2cc(-c3ccncc3)cnc2O[C@H]1CN(C)C(=O)C1CCCCC1	.	-5	-5[16.7 µM]	.	2	-17	.
OCCCNc1nc(-c2ccccn2)nnc1-c1ccccc1	.	.	.	.	.	.	1.2µM*
CC(C)NC(=O)N(C)C[C@H]1Oc2cc(C#C[C@@H](C)O)ccc2S(=O)(=O)N([C@@H](C)CO)C[C@H]1C	.	-5	-12[16.7 µM]	.	-1	1	.
Cc1ccc2nc(-c3ccccn3)[nH]c2c1	3	3	-3	-1	-1	39*	-15%
C[C@@H]1CN([C@H](C)CO)C(=O)c2cccc(NS(=O)(=O)c3cccs3)c2O[C@@H]1CN(C)Cc1ccc(C(F)(F)F)cc1	.	-5	61[16.7 µM]	.	2	3	.
CN(C)c1nc(-c2ccccn2)nnc1-c1ccccc1	-3	-5	13	-1	.	64*	1.1µM*
C[C@@H]1CN([C@H](C)CO)S(=O)(=O)c2ccc(C3=CCCC3)cc2O[C@H]1CN(C)Cc1ccccn1	.	12	3[16.7 µM]	.	0	17*	51µM*
Cc1[nH]n(-c2ccc(Br)cc2)c(=O)c1/C=N/NC(=O)c1ccccc1	-1	.	.	.	-1	27	.
CN(C)c1ccc2c(c1)[C@@H]1C[C@@H](CC(=O)NCc3ccncc3)O[C@H](CO)[C@@H]1O2	.	5	0[16.7 µM]	.	1	4	.
O=C(NC(O)C(=O)c1ccccc1)c1ccccn1 (stereo not given)	-4	.	.	-2	2	7	.
Cc1ccc(C)c(S(=O)(=O)Nc2ccc3cn[nH]c3c2)c1	-5	2	153*	1	6	21	.	miR-27b select=1.3
C[C@H]1c2cccc(O)c2C(O)=C2C(=O)[C@]3(O)C(O)=C(C(N)=O)C(=O)[C@@H](N(C)C)C3[C@@H](O)C21 (stereo not given in full)	-5	5	-3	-1	-1	36*	-10%
C[C@@H]1CN([C@@H](C)CO)C(=O)c2cc(NC(=O)C3CC3)ccc2O[C@H]1CN(C)C(=O)Nc1ccc(F)cc1	.	-2	5[16.7 µM]	.	0	55*	-5%[42 µM]
COCC(=O)N(C)C[C@H]1[C@H](c2ccccc2)[C@H](CO)N1C(=O)Cc1cccnc1	.	3	8[16.7 µM]	.	0	-6	.
Cc1cc(NS(=O)(=O)c2ccc(NC(=S)NC(=O)c3ccc(F)cc3)cc2)no1	-4	.	.	0	.	15	.
CO[C@H]1CN(C)C(=O)c2cc(NC(=O)Cc3ccccc3)ccc2OC[C@H](C)N(C(C)=O)C[C@@H]1C	.	-12	.	.	1	-3	.
c1ccc2c3c([nH]c2c1)C(C1CCCCC1)N(Cc1ncc[nH]1)CC3 (stereo not given)	-2	4	-2	-3	.	.	.
COc1ccc(NC(=O)CSc2nnc(-c3ccccn3)n2N)cc1	.	.	7	0	.	55*	-34%
C[C@@H]1CN([C@@H](C)CO)C(=O)c2cc(NC(=O)C3CCCCC3)ccc2O[C@@H](C)CCCCO[C@@H]1CN(C)C(=O)NC1CCCCC1	.	10	46[16.7 µM]	.	-3	+	-5%[38 µM]
Cc1ccc(S(=O)(=O)Nc2ccc3c4c(cccc24)CC3)c(C)c1	-6	-2	198*	-1	.	0	.	miR-27b select=0.65
COc1cc2c(cc1OC)-c1cc(Nc3cccc(C)c3)nc(=O)n1CC2	-7	1	-1	-2	1	53*	0%
SMILES	CAL PDZ FP-1	PGC1a acetyl inh	miR-122 sensor	CAL PDZ FP-2	F508del corr	ARNT-TACC3 inh	AlphaScreen ctr	others
c1ccc(-c2nnc(-c3ccccn3)nc2NCCCN2CCOCC2)cc1	.	.	.	.	.	.	1.1µM*
C[C@H]1CCCCO[C@H](CN(C)Cc2ccc(C(F)(F)F)cc2)[C@@H](C)CN([C@@H](C)CO)C(=O)c2cc(NC(=O)CCCN(C)C)ccc2O1	.	-17	-10[16.7 µM]	.	0	3	.
Cc1c(OCC(=O)NCCCN2CCOCC2)ccc2c3c(c(=O)oc12)CCCC3	3	-13	-4	0	2	7	.
COc1ccc(NC(=O)N(C)C[C@@H]2Oc3ccc(NC(=O)Cc4ccccc4)cc3CC(=O)N([C@H](C)CO)C[C@H]2C)cc1	.	6	2[16.7 µM]	.	2	.	.
COc1cc(C)c(C(C)C)cc1S(=O)(=O)n1cnc(C)c1	.	0	152*	-1	-2	3	.	miR-27b select=0.91
CN1CCC(n2[nH]c(-c3ccccc3)c(Cc3ccccc3)c2=O)CC1	-6	-1	.	-2	-2	+	-7%
C[C@@H]1CN([C@@H](C)CO)C(=O)c2cccc(NS(=O)(=O)c3ccc(F)cc3)c2O[C@@H]1CN(C)Cc1ccc(Oc2ccccc2)cc1	.	-9	46[16.7 µM]	.	-1	.	.
Cc1cccc(NS(=O)(=O)c2cc3c(cc2C)NC(=O)CO3)c1	.	.	107*	-1	-3	-3	.	miR-27b select=0.69
Cc1ccc(Cn2ccc(NC(=O)c3nn(C)cc3[N+](=O)[O-])n2)cc1	2	-145	5	-1	-16	-16	.
C[C@@H]1CCCCO[C@@H](CN(C)S(=O)(=O)c2ccccc2)[C@@H](C)CN([C@@H](C)CO)C(=O)c2cc(NC(=O)Nc3ccc(C(F)(F)F)cc3)ccc2O1	.	7	-6[16.7 µM]	.	-3	-1	.
O=C(COc1ccc2c3c(c(=O)oc2c1)CCCC3)N[C@@H](Cc1ccccc1)C(=O)O	-4	-1	4	1	-4	-3	.
COc1ccc(C)cc1NS(=O)(=O)c1ccc2c(c1)N(C)CCO2	-2	9	149*	-2	-1	-1	.	miR-27b select=1.2
O=C(CSc1nnc(-c2ccccn2)o1)Nc1ccccc1C(F)(F)F	-12	4	5	0	0	55*	-12%
Nc1c(S(=O)(=O)c2cccs2)c2nc3ccccc3nc2n1Cc1ccccc1	.	.	321*	-1	.	2	.	miR-27b select=0.43
O=C(Nc1nnc(-c2ccncc2)o1)c1cccc(N2C(=O)CCC2=O)c1	8	8	12	0	1	.	.
O=C(Nc1ccc(N2CCN(Cc3ccccc3F)CC2)cc1)c1ccccc1[N+](=O)[O-]	.	-22	.	-1	-3	-3	.
Cc1cc(C(C)(C)C)cc(S(=O)(=O)NCCO)c1C	-6	1	93*	-2	.	-2	.	miR-27b select=0.94

Screening data (PubChem BioAssay)
